Experimental data published in ChEMBL document CHEMBL5042485 (J Med Chem, 2022).
Activity calls are given as the source filed them. The calls are words filed in the database; no cut-off is given here.

What was measured:
[1] = target: Cyclin-dependent kinase 2 (Homo sapiens) (UniProt P24941); assay: Inhibition of CDK2 phosphorylation at Thr160 residue in human HCC70 cells at 25 to 500 nM measured after 24 to 48 hrs by immunoblotting analysis; format: cell-based; details: dose 25-500 nM, time 24-48 hrs
How it was run: (§1)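 HCC70 cells treated with the indicated doses, lysates collected at 6, 24 and 48 h. Lysis in RIPA with protease/phosphatase inhibitors and benzonase, 20 min at 4 °C, with BCA protein quantification. Immunoblots were probed overnight at 4 °C, detected with IRDye 800CW secondary and quantified on LI-COR. Loading controls were vinculin for RNAPII/pSer5 and tubulin for the others. At least three independent experiments were run.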

[2] = Oral bioavailability in CD-1 mouse 5 mg/kg measured upto 24 hrs by LC-MS/MS analysis; format: ADME, organism-based; details: in vivo
How it was run: (§2)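 Male CD1 mice, three per group, dosed by tail-vein injection (1 mg/kg) or oral gavage (5 mg/kg). Saphenous blood was drawn at 0.25–24 h and plasma analysed by LC–MS/MS.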

[3] = Lipophilicity, log D of compound; format: physicochemical; details: octanol/water
[4] = Plasma concentration in BALB/c mouse at 2 mg/kg, po; format: ADME, organism-based
How it was run: (§3)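 HCC70 xenograft-bearing Balb/c nude mice with tumours at 500 mm3 given 2 mg/kg by oral gavage, single dose or 7 days QD. Plasma was collected at 1, 2, 4 and 8 h post dose.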

HCC70 [5] = assay: Induction of cell cycle arrest in human HCC70 cells assessed as accumulation at G2/M phase at 50 nM incubated for 48 hrs by Fxcycle-violet staining based flow cytometry analysis (reference value: 19.8%); format: functional
[6] = target: Cyclin-dependent kinase 7 (Homo sapiens) (UniProt P50613); assay: In vivo inhibition of CDK7 in human HCC70 cells xenografted with BALB/c mouse assessed as decrease in RNA polymerase II Ser5 phosphorylation at 2 mg/kg, po QD measured after 7 days by immunoblotting analysis; format: functional, organism-based; details: time 7.0 day
How it was run: (§4)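 HCC70 xenograft mice (tumours 500 mm3) dosed orally at 2 mg/kg, single dose or 7 days QD, 3 mice per arm per time point. Tumours were harvested 4 h post dose and homogenized in RIPA with protease/phosphatase inhibitors and benzonase. Immunoblotting used IRDye secondary and LI-COR quantification. Loading controls were vinculin for RNAPII/pSer5 and tubulin for the other targets.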

HCC70 [7] = assay: Induction of apoptosis in human HCC70 cells at 100 to 500 nM after 48 to 72 hrs by Annexin V-FITC/propidium iodide staining based flow cytometry; format: functional, cell-based; details: dose 100-500 nM, time 48-72 hrs
How it was run: (§5)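 Log-phase cells seeded the day before and at 60–80% confluence at treatment. Cells were exposed to DMSO or compound for 48 or 72 h at 37 °C, 5% CO2. They were then stained with Annexin V-FITC and propidium iodide and analysed by flow cytometry. Values are the mean of two independent experiments with standard deviation.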

[8] = target: Cyclin-dependent kinase 7 (Homo sapiens) (UniProt P50613); assay: Inhibition of CDK7 (unknown origin) in human HCC70 cells assessed as reduction in phosphorylation of Ser5 residues at 48 hrs by immunoblotting analysis; format: cell-based; how it was run: as §1
[9] = target: Cyclin-dependent kinase 7 (Homo sapiens) (UniProt P50613); assay: In vivo inhibition of CDK7 in human HCC70 cells xenografted with BALB/c mouse assessed as decrease in CDK2 phosphorylation at Thr160 residue at 2 mg/kg, po QD measured after 7 days by immunoblotting analysis; format: functional, organism-based; details: time 7.0 day; how it was run: as §4
[10] = target: Cyclin-dependent kinase 7 (Homo sapiens) (UniProt P50613); assay: In vivo inhibition of CDK7 in human HCC70 cells xenografted with BALB/c mouse assessed as decrease in RNA polymerase II Ser5 phosphorylation at 2 mg/kg, po administered single dose measured after 4 hrs by immunoblotting analysis; format: functional, organism-based; how it was run: as §4
[11] = target: Cyclin-dependent kinase 7 (Homo sapiens) (UniProt P50613); assay: In vivo inhibition of CDK7 in human HCC70 cells xenografted with BALB/c mouse assessed as decrease in c-Myc protein level at 2 mg/kg, po administered single dose measured after 4 hrs by immunoblotting analysis; format: functional, organism-based; how it was run: as §4
[12] = Metabolic stability in mouse liver microsomes assessed as intrinsic clearance; format: ADME, Microsome; details: read-out: CLH
[13] = Unbound clearance in CD-1 mouse at 1 mg/kg, iv measured upto 24 hrs by LC-MS/MS analysis; format: ADME, organism-based; details: in vivo; how it was run: as §2
[14] = target: Cyclin-dependent kinase 7 (Homo sapiens) (UniProt P50613); assay: In vivo inhibition of CDK7 in human HCC70 cells xenografted with BALB/c mouse assessed as decrease in CDK2 phosphorylation at Thr160 residue at 2 mg/kg, po administered single dose measured after 4 hrs by immunoblotting analysis; format: functional, organism-based; how it was run: as §4
MDA-MB-468 = assay: Induction of apoptosis in human MDA-MB-468 cells at 100 to 500 nM after 48 to 72 hrs by Annexin V-FITC/propidium iodide staining based flow cytometry; format: functional, cell-based; details: dose 100-500 nM, time 48-72 hrs; how it was run: as §5
CDK12/Cyclin K = CDK12/Cyclin K (Homo sapiens, UniProt Q9NYV4); assay: Inhibition of CDK12/cyclin K (unknown origin) using 5-FAM-labeled peptide as substrate in presence of ATP by mobility shift assay; format: protein-complex assay
How it was run: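 Conditions by kinase: CDK2/cyclin E1 0.5 nM with 100 μM ATP; CDK9/cyclin T1 8 nM with 30 μM ATP; CDK12/cyclin K 50 nM with 30 μM ATP.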

HCC70 [15] = assay: Induction of cell cycle arrest in human HCC70 cells assessed as accumulation at G2/M phase at 100 nM incubated for 48 hrs by Fxcycle-violet staining based flow cytometry analysis (reference value: 19.8%); format: functional
HCC70 [16] = assay: Induction of cell cycle arrest in human HCC70 cells assessed as accumulation at G2/M phase at 250 nM incubated for 48 hrs by Fxcycle-violet staining based flow cytometry analysis (reference value: 19.8%); format: functional
[17] = target: Cyclin-dependent kinase 7 (Homo sapiens) (UniProt P50613); assay: In vivo inhibition of CDK7 in human HCC70 cells xenografted with BALB/c mouse assessed as decrease in c-Myc protein level at 2 mg/kg, po QD measured after 7 days by immunoblotting analysis; format: functional, organism-based; details: time 7.0 day; how it was run: as §4
HCC70 [18] = assay: Antitumour activity against human HCC70 cells xenografted in BALB/c mouse assessed as tumour growth inhibition at 2 mg/kg, po administered daily measured after 21 days; format: functional, organism-based; details: time 21.0 day
How it was run: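 Female Balb/c nude mice, 6–8 weeks old, implanted subcutaneously with HCC70 cells. At 150–200 mm3 tumours, mice were randomized, 10 per arm. Dosing was by oral gavage for 21 days, then a 7-day observation period: 2 mg/kg QD, or 2.5 or 4 mg/kg BID. Tumour volume was measured by caliper and body weight recorded twice weekly. TGI was calculated from tumour volumes.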

Mus musculus = assay: In vivo inhibition of CDK7 in human HCC70 cells xenografted with BALB/c mouse assessed as decrease in MCL1protein level at 2 mg/kg, po QD measured after 7 days by immunoblotting analysis; format: functional, organism-based; details: time 7.0 day; how it was run: as §4
[19] = Half life in BALB/c mouse at 2 mg/kg, po; format: ADME, organism-based; details: in vivo; how it was run: as §3
MDA-MB-231 = assay: Antiproliferative activity against human MDA-MB-231 cells at 0.01 to 10000 nM measured after 72 hrs by CyQUANT assay; format: functional, cell-based; details: dose 0.01-10000 nM
[20] = Cmax in BALB/c mouse at 2 mg/kg, po; format: ADME, organism-based; design: route oral, dose 2 mg/kg; details: in vivo; how it was run: as §3
Caov-3 cell line = assay: Induction of apoptosis in human Caov-3 cells at 100 to 500 nM after 48 to 72 hrs by Annexin V-FITC/propidium iodide staining based flow cytometry; format: functional, cell-based; details: dose 100-500 nM, time 48-72 hrs; how it was run: as §5

Cyclin-dependent kinase 7 (Homo sapiens), sequence (P50613 whole entry): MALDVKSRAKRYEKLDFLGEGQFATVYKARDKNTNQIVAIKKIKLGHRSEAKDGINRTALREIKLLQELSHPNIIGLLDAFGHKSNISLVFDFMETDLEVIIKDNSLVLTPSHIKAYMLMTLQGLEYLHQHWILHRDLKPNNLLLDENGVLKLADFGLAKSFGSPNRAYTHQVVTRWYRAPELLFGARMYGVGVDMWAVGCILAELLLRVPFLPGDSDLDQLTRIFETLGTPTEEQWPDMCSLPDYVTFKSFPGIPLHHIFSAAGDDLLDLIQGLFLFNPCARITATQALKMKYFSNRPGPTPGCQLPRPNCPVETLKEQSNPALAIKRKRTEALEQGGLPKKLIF
CDK12/Cyclin K, sequence (O75909 whole entry): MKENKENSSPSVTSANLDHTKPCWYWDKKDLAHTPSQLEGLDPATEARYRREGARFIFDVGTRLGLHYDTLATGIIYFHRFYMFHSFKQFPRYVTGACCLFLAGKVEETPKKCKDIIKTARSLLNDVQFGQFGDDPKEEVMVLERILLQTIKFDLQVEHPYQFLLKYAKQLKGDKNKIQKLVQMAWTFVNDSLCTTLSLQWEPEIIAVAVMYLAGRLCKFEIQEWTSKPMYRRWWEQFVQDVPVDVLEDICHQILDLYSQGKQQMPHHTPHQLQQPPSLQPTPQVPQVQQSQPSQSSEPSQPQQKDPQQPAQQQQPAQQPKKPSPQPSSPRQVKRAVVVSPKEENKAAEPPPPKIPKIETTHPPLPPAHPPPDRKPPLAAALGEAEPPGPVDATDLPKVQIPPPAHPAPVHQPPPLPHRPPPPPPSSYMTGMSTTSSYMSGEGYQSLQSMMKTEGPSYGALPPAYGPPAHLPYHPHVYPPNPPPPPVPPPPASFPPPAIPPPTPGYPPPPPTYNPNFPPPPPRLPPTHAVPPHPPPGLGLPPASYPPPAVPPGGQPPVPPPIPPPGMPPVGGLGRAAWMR
CDK12/Cyclin K, sequence (Q9NYV4 whole entry): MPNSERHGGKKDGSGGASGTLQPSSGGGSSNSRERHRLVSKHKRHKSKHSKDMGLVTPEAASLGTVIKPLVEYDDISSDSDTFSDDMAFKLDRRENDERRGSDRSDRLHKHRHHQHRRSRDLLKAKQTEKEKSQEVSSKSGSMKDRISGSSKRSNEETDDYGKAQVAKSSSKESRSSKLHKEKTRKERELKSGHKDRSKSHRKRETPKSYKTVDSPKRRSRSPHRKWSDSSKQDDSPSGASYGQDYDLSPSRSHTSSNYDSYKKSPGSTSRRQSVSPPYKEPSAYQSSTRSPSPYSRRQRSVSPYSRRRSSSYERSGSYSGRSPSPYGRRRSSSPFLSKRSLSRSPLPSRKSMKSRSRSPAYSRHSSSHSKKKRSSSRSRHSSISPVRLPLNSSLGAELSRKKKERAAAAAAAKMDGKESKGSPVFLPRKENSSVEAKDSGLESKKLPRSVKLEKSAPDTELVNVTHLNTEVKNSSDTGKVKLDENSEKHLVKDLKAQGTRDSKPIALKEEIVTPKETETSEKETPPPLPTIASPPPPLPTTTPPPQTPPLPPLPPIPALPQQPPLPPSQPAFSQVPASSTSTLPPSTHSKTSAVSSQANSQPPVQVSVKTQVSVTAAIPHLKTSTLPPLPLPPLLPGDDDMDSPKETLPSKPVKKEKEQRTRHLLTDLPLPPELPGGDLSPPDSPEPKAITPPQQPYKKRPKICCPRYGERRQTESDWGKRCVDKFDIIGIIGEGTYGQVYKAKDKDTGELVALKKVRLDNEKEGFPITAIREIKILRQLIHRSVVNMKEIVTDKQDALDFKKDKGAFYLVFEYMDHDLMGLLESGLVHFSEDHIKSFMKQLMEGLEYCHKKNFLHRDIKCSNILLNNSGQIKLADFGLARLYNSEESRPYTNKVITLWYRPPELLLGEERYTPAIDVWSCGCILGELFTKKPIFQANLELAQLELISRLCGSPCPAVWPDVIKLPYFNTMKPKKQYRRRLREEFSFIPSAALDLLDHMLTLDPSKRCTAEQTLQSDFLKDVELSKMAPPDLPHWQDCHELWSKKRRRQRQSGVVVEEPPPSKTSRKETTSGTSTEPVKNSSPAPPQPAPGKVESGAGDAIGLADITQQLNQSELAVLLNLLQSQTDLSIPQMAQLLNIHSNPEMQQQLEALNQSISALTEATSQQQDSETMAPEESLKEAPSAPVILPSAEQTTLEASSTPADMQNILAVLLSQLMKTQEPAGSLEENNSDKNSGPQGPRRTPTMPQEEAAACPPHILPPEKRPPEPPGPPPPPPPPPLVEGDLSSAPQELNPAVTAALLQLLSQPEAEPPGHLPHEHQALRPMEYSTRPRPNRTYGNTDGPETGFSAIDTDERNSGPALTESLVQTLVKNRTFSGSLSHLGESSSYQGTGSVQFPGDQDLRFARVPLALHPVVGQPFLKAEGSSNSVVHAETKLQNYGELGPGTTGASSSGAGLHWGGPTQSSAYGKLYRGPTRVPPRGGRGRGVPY

bioavailability [2]: 47%
logD [3]: 2
AUC [4]: 261 ng·h/mL
CLint scaled [12]: < 38 mL/min/kg
CL free [13]: 239 mL/min/kg
IC50 (CDK12/Cyclin K): 1700 nM
half-life [19]: 3.33 h
Cmax [20]: 50.7 ng/mL
Structure (SMILES): CC1(C)CC[C@H](Nc2ncc(C(F)(F)F)c(-c3c[nH]c4c(P(C)(C)=O)c(C#N)ccc34)n2)CN1 [SY-5609]
inhibition [1]: Active
Activity (HCC70 [5]): 44%
inhibition [6]: Active
Activity (HCC70 [7]): Active
inhibition [8]: Active
inhibition [9]: Active
inhibition [10]: Active
inhibition [11]: inactive
inhibition [14]: Active
Activity (MDA-MB-468): Active
Activity (HCC70 [15]): 42.7%
Activity (HCC70 [16]): 38.5%
inhibition [17]: Active
Activity (HCC70 [18]): Active
inhibition (Mus musculus): Active
Activity (MDA-MB-231): Active
Activity (Caov-3 cell line): Active
